# In the EternaBench riboswitch data:
# System: MS2 coat protein
# Assay: apparent Kd, MS2 coat protein; higher = weaker binding; RNA-MaP array; FMN 200 µM where present
# Method in brief: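 Each design was made on Illumina sequencing-chip clusters by stalled E. coli RNA polymerase and titrated with SNAP-549-labelled MS2 coat protein from 0.7 or 1.5 nM, doubling to 3 µM, in the absence and then the presence of constant ligand. The buffer was 100 mM Tris-HCl pH 7.5, 80 mM KCl, 4 mM MgCl2, BSA, DTT, yeast tRNA and Tween-20. The apparent Kd is the median of filtered per-cluster fits of binding curves, with green signal normalised to red-channel RNA signal and control-cluster median Fmax.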
# [1] = designed as: OFF switch for flavin mononucleotide, no ligand
# [2] = ligand present: flavin mononucleotide, designed as: OFF switch for flavin mononucleotide
# [3] = designed as: ON switch for flavin mononucleotide, no ligand
# [4] = ligand present: flavin mononucleotide, designed as: ON switch for flavin mononucleotide
Sequence,apparent Kd [1],apparent Kd [2],apparent Kd [3],apparent Kd [4]
UCGCUGCGAGGAUAUACAUGAGGAUCACCCAUGUACGGGUCCGGGUCUUCGUCUAUUGGUAGAAGGCGCAGUGA,0.0542 µM,0.277 µM,,
UCUCGACAUGAGGAUCACCCAUGUCAGGAUAUUGUGUUUGAGGUUUUUUACCUUUUGACAAGAAGGGAUGUGUG,,0.0305 µM,,
AGUCGGAGCAGAGGAUAUUACAUGAGGAUCACCCAUGUAGGUACCAAUAGCUGGAAACAGCAAUGUAAGAAGGCUGCUCCGACA,0.259 µM,0.281 µM,,
GUAGCUAUCGGAGGAUAUCCAUACCGGAAACGGACAUGAGGAUCACCCAUGUGGCGAAAGCCUUGGGAGAAGGCCGAUAGCUAC,,,0.00506 µM,0.00336 µM
GUGAAGUGAGGAUAUACGAGAGAGGCUGAACCGGACGAGAAGUAGAAGGCACAUGAGGAUCACCCAUGUAAGGA,0.033 µM,0.0321 µM,,
UUGGACGUCGUAGGAUAUGUAGGAUAUUCCUACAUGAGGAUCACCCAUGUUGACAUGGAAGAAGGACAGAAGCACGAUGUCCAU,,,0.199 µM,0.00535 µM
AAGGCGAGAGGAUAUACAUGAGGAUCACCCAUGUGUCGGCCCUCCGCAUAUGCCUUGUGUAGAAGGCUCCCGAA,0.0165 µM,0.0229 µM,,
GGGUCAUAUGUUAGGAUAUUGGAGGCAAGUGCCGUUAAGAAGGAACAUGAGGAUCACCCAUGUCUAACUGACUU,0.0345 µM,0.066 µM,,
UUAUUUAUACAAGGAUAUCAAUUAUAUACAAAUCCAACAUGAGGAUCACCCAUGUUUUAUUUUUUUGAGAAGGUGUAUUGUCAG,,,0.0328 µM,0.032 µM
ACGCUUUGGGAGAAGGUACUUUAAAAUAUUUCCACAUGAGGAUCACCCAUGUAAGGAUAUCCCAUCGUUAAAUAUUAUACAGCA,0.00891 µM,0.00688 µM,,
AGUUAGAUAGCGAUAUGAUCGAGAGAUCAUGUCGCUAAGUUUAGAAGGACAUGAGGAUCACCCAUGUAGGAUAUGGGAGUAGAA,,,0.149 µM,0.0539 µM
UCAUACAUUCGAGGAUAUCGGUGAUAACUCAAACGAGAAGGCGAUUUAAAACAUAAUGCUGUAGACAUGAGGAUCACCCAUGUA,,,0.476 µM,0.182 µM
UUGUUACAUGAGGAUCACCCAUGUGAGGAUAUGGCCCGCCCGGCGUGAGCUGGUUUUGUCAGAAGGCGCGUGGG,0.111 µM,0.159 µM,,
AAGAAGUCAGGAUAUCCAUGGCGGCACUUGCGUGGUGGCGUGGAGAAGGGACAUGAGGAUCACCCAUGUAAAGC,0.0471 µM,0.0328 µM,,
UCGCCAGGUACAGGAUAUGUGGAUCAGUCAAGUAAUUUGCUGAACAUGAGGAUCACCCAUGUAUCACAGAAGGGUGCCUCAAAA,,,0.173 µM,0.00841 µM
UUAUUUAGGUAGGAUAUCGAUAUCAAUCCCUAUCGAGAAGGGUCUACAUGAGGAUCACCCAUGUUAGCAUGUUU,0.0212 µM,0.0192 µM,,
GCACUGGAUGUAGGAUAUCAGGACGAUAAGUCCUGAGAAGGACAUGAGGAUCACCCAUGUAAACUCUAACCAGUGCAUAAUAUA,0.014 µM,0.0204 µM,,
AGAUGACAUGUAGGAUAUCGAGGCCUGAGGCCUCGAGAAGGACAUGAGGAUCACCCAUGUUUGCCGAGCAUGGAAUCCCGCACU,0.0291 µM,0.205 µM,,
UUUGACAGCUAGAGUUGUUAAGUACAUGAGGAUCACCCAUGUCAGGAUAUCCUUCCGCAAUGCGAGGAGAAGGGACAGGGUCCC,0.104 µM,0.232 µM,,
GUGAGGUCAGGAUAUGCAUGGCGGGACUUGCGUCGUGGCGUGGAGAAGGGACAUGAGGAUCACCCAUGUGGAGU,0.0876 µM,0.0495 µM,,
CGUUCAGAGAACGAUACGAAUAGACAUGAGGAUCACCCAUGUAGAAGGACAACGGAAUAAACGUUGUAGGAUAUACAUUUAGUG,0.0413 µM,0.111 µM,,
GCUCGUCGUGGAAGAGCAAAAGGACAGGAUAUCGCUUAAACAUGAGGAUCACCCAUGUCCGUUAACGAGAAGGGUCGAAUAAAU,,,0.138 µM,0.0243 µM
AGGUGAAAUGUAGGAUAUGGAAAUAAAUUUUAACCAGAAGGACAUGAGGAUCACCCAUGUGAUAGAGAGUUAUUUAUAACUCCA,0.0139 µM,0.0959 µM,,
GCCAACGCAUGAGGAUAUGCUCCCGUUUCGGGAGCAGAAGGCAUGUCAUAAGACAUGAGGAUCACCCAUGUAGUCAAGAUGGCA,,,0.291 µM,0.0167 µM

Sequence,apparent Kd [1],apparent Kd [2],apparent Kd [3],apparent Kd [4]
AGAGCCUCGUGAGGAUAUACAUGAGGAUCACCCAUGUAAAUGGAAUAACGGAGGAAACUCCGAAUGUAGAAGGCACGAGGCUCA,0.0799 µM,0.966 µM,,
AAAUACGGUCAAGGAUAUGUAUAAAAGAUAAGAAAACAUGAGGAUCACCCAUGUAUAUGGUGGGAACAGAAGGUGAAUAAGUAA,0.182 µM,0.142 µM,,
CUGGUUGUCGAGGAUAUGUCCCGGCUCGCUGUCGCAGAAGGCGACACAUGAGGAUCACCCAUGUCGGUUCGCGU,0.0346 µM,0.0305 µM,,
GGUGGCGUGAUAACGCUAGAUAUAACAUGAGGAUCACCCAUGUAGGAUAUCCCGCCGAGAGGGCGGGAGAAGGACAACCAAUGG,0.0409 µM,0.034 µM,,
CCCUCGUAGUAGAAGGGCGGCCGAAAUCUGCACGCAGGAUAUACAUGAGGAUCACCCAUGUACUGAGCUGAAGAGCACUUGGAA,0.0151 µM,0.0145 µM,,
CAUGAUCAUGUAGGAUAUAUACUGGAAUACAGUAUAGAAGGACAUGAGGAUCACCCAUGUUAUGUGCCUCCAAGUAAGAUCAUG,0.0185 µM,0.0247 µM,,
GACUCGCGCACAGGAUAUCCACAGAGCGGACGUGGAGAAGGGUGACAUGAGGAUCACCCAUGUACGUGAGUCUAGAUCACUUCC,,,0.0524 µM,0.031 µM
GCGAUAACAUGAGGAUCACCCAUGUAUGUGGCGGGCCCUACGAGAAGGCCAUGUAACAAAUACAUGGAGGAUAUCGGAUGAGUU,,,0.153 µM,0.0266 µM
UGACACAUGAGGGUCUCCCUUGACAUGAGGAUCACCCAUGUGCAGGAUAUACGUGUGAUGGUAUAGUAGAAGGGCACUCUAUGU,0.0306 µM,0.0405 µM,,
GGACGUCACAUCUACAUGAGGAUCACCCAUGUCUCUUGAUAUGAGGAUAUGUAUACGAAUCGUAUACAGAAGGCAUGGACGUCC,,,0.0269 µM,0.0288 µM
UUAUGAGCGAUAGGAUAUACUGAGAUUGAAUGGGUAGAAGGAUCGAUCGUGUGGAAGACAUGAGGAUCACCCAUGUUACGGGCC,,,0.056 µM,0.166 µM
CUUUAGUGAGGAUAUCAGUAGUAAUACAAUAGUAUUACUACUGAGAAGGCACAUGAGGAUCACCCAUGUUUCUC,0.031 µM,0.136 µM,,
AAUGUUUGAUUCCACUUAUACAUGAGGAUCACCCAUGUUAUCGAGGAUAUGCAUUAGAGUGUUUAGCAGAAGGCGAUGUAAAUG,0.00734 µM,0.0241 µM,,
CUCUUGUCAGGAUAUUAUGGACGAUAGCAGGGCUACGUCAGUGAGAAGGGACAUGAGGAUCACCCAUGUAAAAU,0.0836 µM,0.0552 µM,,
AUGUUACAUGAGGAUCACCCAUGUCAGGAUAUCUAUCAUAGCAUAGAAAUAUGCGGGUAGAGAAGGGACUAUCC,0.0154 µM,0.0138 µM,,
AGAAACUACGAGAAGGACAUGUGGUCCUUCAGUUACAUGAGGAUCACCCAUGUAGGAUAUCGUAGUUUCAGGAUCGUGAGAUCG,0.0404 µM,0.0204 µM,,
AAUAUGUUGCAGAAGGUUAUUUUUAUAACGAUCCAUUUGACAUGAGGAUCACCCAUGUAAUUGAUGAAGGAUAUGCAAUAUAUU,0.00642 µM,0.00718 µM,,
UCAGGCUUCGAGAAGGACAUGAGGAUCACCCAUGUGCGUGUGAAGCAGCCGUGAGGCUGCAUCAUGUAGGAUAUCGGAGUCUGC,0.082 µM,0.418 µM,,
GUCCUCCGUGCCCUUAACGCACAUGAGGAUCACCCAUGUAGGAGAAGGGCCCAACAAAUCAAAGGGCAGGAUAUCCAAAUCAUG,0.0751 µM,0.0189 µM,,
GGUGCGUAUGUGAGGAUAUGCUGGUCCUUGGAUCAGCAGAAGGCACAUGAGGAUCACCCAUGUGGUGUCGUACC,0.357 µM,0.0235 µM,,
UAUAUAUAGUAAGGAUAUGUAUUAAUUUGAUAAACAGAAGGUACUGACAUGAGGAUCACCCAUGUUUUAGUGUGGGCAUGUAGA,0.0989 µM,0.164 µM,,
AACAGCACAGGAUAUACAUGAGGAUCACCCAUGUGAGAAUUAAGUAGAUUGCCACAGAGUAGAAGGGUGCUGGA,0.0537 µM,0.104 µM,,
AAUUAUAUACAGAAGGAGUUAUAUUAAGUAUUACUAGGAUAUGUUCACAUGAGGAUCACCCAUGUCAUAUUGGGAUUUAUUUUU,0.017 µM,0.0216 µM,,
ACACAUGAGGAUCACCCAUGUAGCUGGCGUCUGCGCCAGCCACAGGAUAUACGGCAAAACAAACCGUAGAAGGGUGAUAAACAC,,,0.0801 µM,0.0318 µM
